{"data": "Experimental data pooled from the literature", "OR5K1 A2T/T15M/Y193C": "OR5K1 (Homo sapiens, UniProt Q8NHB7, A2T/T15M/Y193C)", "HTR6": "5-hydroxytryptamine receptor 6 (HTR6, Homo sapiens, UniProt P50406)", "STAT3": "Signal transducer and activator of transcription 3 (STAT3, Homo sapiens, UniProt P40763)", "PKM": "Pyruvate kinase PKM (PKM, Homo sapiens, UniProt P14618)", "HTR7": "5-hydroxytryptamine receptor 7 (HTR7, Homo sapiens, UniProt P34969)", "SIRT6": "NAD-dependent protein deacylase sirtuin-6 (SIRT6, Homo sapiens, UniProt Q8N6T7)", "CDK2": "Cyclin-dependent kinase 2 (CDK2, Homo sapiens, UniProt P24941)", "FLT4": "Vascular endothelial growth factor receptor 3 (FLT4, Homo sapiens, UniProt P35916)", "note": "Each line is one published result; the experiments were not run side by side."}
{"SMILES": "Cc1cnc(C)c(C)n1", "target": "OR5K1 A2T/T15M/Y193C", "test": "cAMP, agonist", "quantity": "EC50", "result": "419 µM"}
{"SMILES": "Cc1ccc2cccc(N3CCN(CCCCOc4ccc5sc(C(C)C)nc5c4)CC3)c2n1", "target": "HTR6", "test": "cell-free assay, radioligand", "quantity": "Ki", "result": "2.2 µM"}
{"SMILES": "CCc1nccnc1CC", "target": "OR5K1 A2T/T15M/Y193C", "test": "cAMP, agonist", "quantity": "EC50", "result": "499 µM"}
{"SMILES": "CN(CC(=O)N(Cc1ccc2ccccc2c1)c1ccc(C(=O)O)c(O)c1)S(=O)(=O)c1c(F)c(F)c(F)c(F)c1F", "target": "STAT3", "test": "ligand displacement, FP", "quantity": "Ki", "result": "32.5 µM"}
{"SMILES": "Cc1ccc(NS(=O)(=O)c2ccc3c(c2)CCC(=O)N3)cc1F", "target": "PKM", "test": "enzyme activity, activator", "quantity": "AC50", "result": "0.54 µM"}
{"SMILES": "Nc1nc2c(ncn2[C@@H]2O[C@H](COP(=O)(O)OP(=O)(O)O)[C@@H](OP(=O)(O)OP(=O)(O)O)[C@H]2O)c(=O)[nH]1", "target": "icd (Escherichia coli, UniProt P08200)", "test": "binding, ITC", "quantity": "Kd", "result": "132 µM"}
{"SMILES": "Cc1cc(NS(=O)(=O)c2cc3c(cc2F)NC(=O)CC3)ccc1Cl", "target": "PKM", "test": "enzyme activity, activator", "quantity": "AC50", "result": "0.6 µM"}
{"SMILES": "CCc1ncc(C)nc1CC", "target": "OR5K1 A2T/T15M/Y193C", "test": "cAMP, agonist", "quantity": "EC50", "result": "102 µM"}
{"SMILES": "Cc1ccc(NS(=O)(=O)c2cc3c(cc2N[C@H](C)CO)NC(=O)CC3)cc1C", "target": "PKM", "test": "enzyme activity, activator", "quantity": "AC50", "result": "0.88 µM"}
{"SMILES": "CN1C[C@H](CNC(=O)OCc2ccccc2)C[C@@H]2c3cccc4c3c(cn4C)C[C@H]21", "target": "HTR7", "test": "ligand displacement, radioligand", "setting": "cell membranes", "quantity": "Ki", "result": "0.016 µM"}
{"SMILES": "NCCc1ccc(C(=O)NOCc2ccc(C(F)(F)F)cc2)cc1", "target": "SIRT6", "test": "enzyme activity, inhibitor, fluorescence", "quantity": "IC50", "result": "2.65 µM"}
{"SMILES": "O=C1CCc2cc(S(=O)(=O)Nc3ccc4ncccc4c3)ccc2N1", "target": "PKM", "test": "enzyme activity, activator", "quantity": "AC50", "result": "> 20 µM"}
{"SMILES": "CCc1nccnc1OC", "target": "OR5K1 A2T/T15M/Y193C", "test": "cAMP, agonist", "quantity": "EC50", "result": "578 µM"}
{"SMILES": "CN(C)CCSc1nc2ccccc2cc1-c1ccccc1", "target": "HTR7", "test": "ligand displacement, radioligand", "setting": "cell membranes", "quantity": "Ki", "result": "0.393 µM"}
{"SMILES": "COc1cccc(OC)c1NS(=O)(=O)c1ccc(N/C=C2\\C(=O)Nc3ccc4ncsc4c32)cc1", "target": "CDK2", "test": "binding", "quantity": "Kd", "result": "0.179 µM"}
{"SMILES": "Cc1cccc(Sc2ccc(CONC(=O)c3ccc(C(N)=O)cc3)cc2C(F)(F)F)c1", "target": "SIRT6", "test": "enzyme activity, inhibitor, fluorescence", "quantity": "IC50", "result": "1.81 µM"}
{"SMILES": "C[C@H](NC(=O)CNC(=O)[C@@H]1CCCN1C(=O)[C@@H]1CCCN1C(=O)[C@H](C)NC(=O)[C@H](CCC(N)=O)NC(=O)CNC(=O)[C@@H]1CCCN1C(=O)[C@H](Cc1ccc(O)cc1)NC(=O)[C@H](C)NC(=O)CNC(=O)[C@@H]1CCCN1C(=O)[C@@H]1CCCN1C(=O)[C@H](C)NC(=O)[C@H](CCC(N)=O)NC(=O)CNC(=O)[C@@H]1CCCN1C(=O)[C@H](Cc1ccc(OP(=O)(O)O)cc1)NC(=O)[C@H](C)NC(=O)CN)C(=O)O", "target": "STAT3", "test": "binding, ITC", "setting": "pH 7.5", "quantity": "Kd", "result": "~40 µM"}
{"SMILES": "Cc1ccc(NS(=O)(=O)c2cc3c(cc2Cl)CCC(=O)N3)cc1Cl", "target": "PKM", "test": "enzyme activity, activator", "quantity": "AC50", "result": "0.09 µM"}
{"SMILES": "CC(=O)N[C@H](C(=O)N[C@@H](CC(N)=O)C(=O)N[C@@H](CCCCN)C(=O)N1CCC[C@H]1C(=O)N[C@@H](CC(C)C)C(=O)N1CCC[C@H]1C(=O)N1CCC[C@H]1C(=O)N[C@@H](CC(C)C)C(=O)N1CCC[C@H]1C(=O)N[C@H](C(=O)N[C@@H](C)C(N)=O)C(C)C)C(C)C", "target": "Tyrosine-protein kinase Fyn, SH3 (FYN, Homo sapiens, UniProt P06241)", "test": "binding, ITC", "setting": "pH 7", "quantity": "Kd", "result": "23.9 µM"}
{"SMILES": "Cc1cc(C)c(S(=O)(=O)N(C)CC(=O)N(Cc2cc(C(C)(C)C)cc(C(C)(C)C)c2)c2ccc(C(=O)O)c(O)c2)c(C)c1", "target": "STAT3", "test": "ligand displacement, FP", "quantity": "Ki", "result": "19.7 µM"}
{"SMILES": "CC1=C(/C=C/C2=CCC[C@]3(C)[C@@H]([C@H](C)CCCC(C)(C)O)CC[C@@H]23)C[C@@H](O)CC1", "target": "Oxysterols receptor LXR-beta (NR1H2, Homo sapiens, UniProt P55055)", "test": "coactivator recruitment, agonist, TR-FRET", "quantity": "EC50", "result": "0.01 to 0.1 µM"}
{"SMILES": "CC(=O)Nc1ccc(C(=O)NOCc2ccccc2)cc1", "target": "SIRT6", "test": "enzyme activity, inhibitor, fluorescence", "quantity": "IC50", "result": "218 µM"}
{"SMILES": "CC(=O)N=S(=O)(O)c1ccc(N/C=C2\\C(=O)Nc3ccc4ncsc4c32)cc1", "target": "CDK2", "test": "binding, ITC", "quantity": "Kd", "result": "0.194 µM"}
{"SMILES": "Cc1cnc(-c2ccc(-c3ccc(NC(=O)Nc4c(F)cc(F)cc4F)cc3F)c3c2C(=O)NC3)[nH]1", "target": "FLT4", "test": "binding, competition with immobilised ligand", "quantity": "Kd", "result": "0.016 µM"}
{"SMILES": "C=Cc1cnccn1", "target": "OR5K1 (Homo sapiens, UniProt Q8NHB7)", "test": "cAMP, agonist", "quantity": "EC50", "result": "> 1500 µM"}
{"SMILES": "O=C(NOCc1ccc(C(F)(F)F)cc1)c1ccc(CO)cc1", "target": "SIRT6", "test": "enzyme activity, inhibitor, fluorescence", "quantity": "IC50", "result": "6.68 µM"}
{"SMILES": "c1cncc(-c2cccc(Nc3nccc(NC4CCCCC4)n3)c2)c1", "target": "Serine/threonine-protein kinase D3 (PRKD3, Homo sapiens, UniProt O94806)", "test": "binding, competition with immobilised ligand", "quantity": "Kd", "result": "1.7 µM"}
{"SMILES": "COc1cccc(CONC(=O)c2ccc(C(N)=O)cc2)c1", "target": "SIRT6", "test": "enzyme activity, inhibitor, fluorescence", "quantity": "IC50", "result": "6.49 µM"}
{"SMILES": "Cc1ccc(NS(=O)(=O)c2cc3c(cc2/C=C/c2ccccc2)NC(=O)CO3)cc1C", "target": "PKM", "test": "enzyme activity, activator", "quantity": "AC50", "result": "> 20 µM"}
{"SMILES": "O=C(Nc1cc(C2CCCCC2)[nH]n1)c1ccc(Br)cc1", "target": "CDK2", "test": "binding, ITC", "quantity": "Kd", "result": "> 100 µM"}
{"SMILES": "Cc1ccc(NS(=O)(=O)c2cc3c(cc2N[C@@H](C)CO)CCC(=O)N3)cc1Cl", "target": "PKM", "test": "enzyme activity, activator", "quantity": "AC50", "result": "6.1 µM"}
{"SMILES": "COc1ccc(Sc2ccc(CONC(=O)c3ccc(C(N)=O)cc3)cc2C(F)(F)F)cc1", "target": "SIRT6", "test": "enzyme activity, inhibitor, fluorescence", "quantity": "IC50", "result": "1.48 µM"}
{"SMILES": "Cc1ccc(C(=O)Nc2ccc(Oc3cc4cnn(C)c4cc3-c3cn[nH]c3)c(F)c2)c(=O)n1-c1ccc(F)cc1", "target": "FLT4", "test": "enzyme activity in cells, inhibitor", "quantity": "IC50", "result": "> 0.316 µM"}
{"SMILES": "Cc1ccc(NS(=O)(=O)c2cc3c(cc2-c2ccccc2)NC(=O)CO3)cc1C", "target": "PKM", "test": "enzyme activity, activator", "quantity": "AC50", "result": "> 20 µM"}
{"SMILES": "CN1CCC(=C2c3ccccc3C=Cc3ccccc32)CC1", "target": "HTR7", "test": "ligand displacement, radioligand", "setting": "cell membranes", "quantity": "Ki", "result": "0.024 µM"}
{"SMILES": "NC(=O)c1ccc(C(=O)NOCc2ccc3nccnc3c2)cc1", "target": "SIRT6", "test": "enzyme activity, inhibitor, fluorescence", "quantity": "IC50", "result": "65 µM"}
{"SMILES": "CN1CCN(C2=Nc3cscc3/C(=C/C#N)c3cscc32)CC1", "target": "HTR7", "test": "ligand displacement, radioligand", "setting": "cell membranes", "quantity": "Ki", "result": "0.153 µM"}
{"SMILES": "NC(=O)c1ccc(C(=O)NOCc2ccc(Sc3ccccc3)c(C(F)(F)F)c2)cc1", "target": "SIRT6", "test": "enzyme activity, inhibitor, fluorescence", "quantity": "IC50", "result": "1.63 µM"}
{"SMILES": "CC(C)[C@@H](CC[C@@H](C)[C@H]1CC[C@H]2[C@@H]3[C@H](O)C[C@H]4C[C@@H](NCCCNCCCCNCCCN)CC[C@]4(C)[C@H]3CC[C@]12C)OS(=O)(=O)O", "target": "Receptor-type tyrosine-protein phosphatase C (PTPRC, Homo sapiens, UniProt P08575)", "test": "enzyme activity, inhibitor", "quantity": "Ki", "result": "18 µM"}
{"SMILES": "Cc1nc2cc(OCCCCN3CCN(c4cccc(Cl)c4Cl)CC3)ccc2s1", "target": "HTR6", "test": "cell-free assay, radioligand", "quantity": "Ki", "result": "0.72 µM"}
